Experimental data of several laboratories.
Compare with care: the assays were run in different laboratories. ≈ marks a conversion by molar mass, not a printed value.
Organism: Enterococcus faecalis

CCCCCCCCCCCCCCCc1cc(O)cc(O)c1  IC50 (microbial growth; ATCC29212): > 200 µM
CCCCCCCCCCCCCCCC(=O)NS(=O)(=O)OC1CCOCC1  MIC (microbial growth, broth dilution; ATCC33186): 25 µg/mL (≈ 59.6 µM)
CC1(C)S[C@@H]2[C@H](NC(=O)COc3ccccc3)C(=O)N2[C@H]1C(=O)O  MBC (microbial killing; drug-resistant strain, clinical isolate): > 128 µg/mL
CCCCCCCCCCCCCCCC(=O)NS(=O)(=O)OC1CCN(C(=O)OC(C)(C)C)CC1  MIC (microbial growth, broth dilution; ATCC33186): 25 µg/mL (≈ 48.2 µM)
CC(C)CCCCCCCCCCCCc1cc(O)cc(O)c1  IC50 (microbial growth; ATCC29212): 81.1 µM
CCCCCCCC/C=C\CCCCCCCC(=O)C(F)(F)P(=O)(O)O  MIC (microbial growth; ATCC33186): 6.25 µg/mL (≈ 15.8 µM)
CC1(C)S[C@@H]2[C@H](NC(=O)[C@H](N)c3ccccc3)C(=O)N2[C@H]1C(=O)O  inhibition zone (microbial growth, well diffusion; ATCC29212; 60000 µg/mL): 26 mm
O=C(CCCCc1ccccc1)CP(=O)(O)O  MIC (microbial growth; ATCC33186): > 200 µg/mL
ONCc1cc(F)cc(F)c1  MIC50 (microbial growth; ATCC19433; 8 h): < 80 µg/mL
CCCCCCCC(=O)CP(=O)(O)O  MIC (microbial growth; ATCC33186): > 200 µg/mL
CCC(CCCCCCCCCCc1cc(O)cc(O)c1)C(C)C (stereo not shown)  IC50 (microbial growth; ATCC29212): 9.23 µM
CCCCCCCCCCCCCCCC(=O)NS(=O)(=O)Oc1ccc(OC)cc1  MIC (microbial growth; ATCC33186): > 200 µg/mL
CCCCCCCCCCCCCCCC(=O)NS(=O)(=O)OC1CCCCC1  MIC (microbial growth, broth dilution; ATCC33186): 12.5 µg/mL (≈ 29.9 µM)
